Source: the EternaBench riboswitch data

System: MS2 coat protein
Test: apparent Kd, MS2 coat protein; higher = weaker binding; RNA-MaP array
Procedure, shortened: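 With or without input ligand, designed RNAs transcribed on an Illumina sequencing chip from sequenced DNA templates were incubated at room temperature with fluorescently labeled MS2 coat protein at 1.5 nM to 3 μM. The buffer was Tris-HCl pH 7.5 with KCl, MgCl2, BSA, DTT, tRNA and Tween20, and incubation ran 0.8–1.5 h at the lowest and 10–20 min at the highest concentrations. Apparent Kd is reported as the median of fits to binding curves from individual clusters. Designs measured on fewer than 10 clusters are not included.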

[1] = designed as: ON switch for flavin mononucleotide, no ligand
[2] = ligand present: flavin mononucleotide, designed as: ON switch for flavin mononucleotide
[3] = designed as: OFF switch for flavin mononucleotide, no ligand
[4] = ligand present: flavin mononucleotide, designed as: OFF switch for flavin mononucleotide
[5] = designed as: ON switch for theophylline, no ligand
[6] = ligand present: theophylline, designed as: ON switch for theophylline
[7] = designed as: OFF switch for tryptophan, no ligand
[8] = ligand present: tryptophan, designed as: OFF switch for tryptophan

Sequence	apparent Kd [1]	apparent Kd [2]	apparent Kd [3]	apparent Kd [4]	also measured
CGUGCAUGCUAGUAGGAUAUCCCGCAUGAAACAUGAGGAUCACCCAUGUAGAAGAUCUAUGAUCGGGAGAAGGACUCGUGAGAAAC	34.6 nM	12.1 nM			
AAGUAGGAAGGAUAUACAUGAGGAUCACCCAUGUAAGGCAUUUGGCUAUAAUCGUUAAGUAGAAGGUCCUGCCG			8.6 nM	8.2 nM	
UGUAGCCGCGAGAAGGUAAGCUAAGGAUGUGGUAUCAACGACUACAUGAGGAUCACCCAUGUGCUUAAGGAUAUCGAGGUGGAG	62.5 nM	104 nM			
ACGCACAUGAGGAUCACCCAUGUGAACCUACGAGGACCGGUACGGCCGCCACUCGCUGUUCCUACCGGCUUAAUUGUCACUGGGU					apparent Kd (designed as: ON switch for tryptophan, no ligand): 36.5 nM; apparent Kd (ligand present: tryptophan, designed as: ON switch for tryptophan): 35 nM
AUGCACUCAGUCAGGAUAUGCAACUUAUAAUACAGGCAGAAGGGACAUGAGGAUCACCCAUGUGGCCGGUAAGA			9.13 nM	39.1 nM	
ACUACAUGCGAAUACAUGAGGAUCACCCAUGUCCAUAAGACCUAGGAUAUCCAGUAACCCUGCAAGGAGAAGGAGGAGAGCACU	25.4 nM	19.6 nM			
GAAAUCAGAGAGAAGGGUUUACAUCCGACAUGAGGAUCACCCAUGUAGUAAAACUACGACAACUAACAGGAUAUCACUGGCACC	208 nM	176 nM			
GCGCGGCGUGAAGGAUAUGGUUCAGUACAUGAGGAUCACCCAUGUCAGACAGCAUCGGGGCCGUCCCAGAAGGUCACACGUUUU	9.14 nM	7.36 nM			
CCAGGGCGAAACAUGAGGAUCACCCAUGUCCUAGCAACGAUGAGAAGGGUAAACACAAUGUCUUUACAGGAUAUCAACCAUACG	11.2 nM	7.6 nM			
CGAAUCAACCGGCAGGAUAUGAAAACUAAAACAUGAGGAUCACCCAUGUCGGACAAGAACAUGAUACAGAAGGGCCACGUAACAAG	95.5 nM	26.3 nM			
AGUGGUGCAACUGAUACCAGAUUUAUACGAGACAUGAGGAUCACCCAUGUCGAAAGACAAAUCCCUUGGCAGCAGACACGAUCCC					apparent Kd [5]: 9.42 nM; apparent Kd [6]: 8.85 nM
ACGGUAGUACAUGAGGAUCACCCAUGUGGUUUUCUAAGAGGAUAGGAUAUACGUCCAAGCGGCAGGUAGAAGGAUCGAGUUUGC			41.7 nM	34 nM	
AAUUGAAUGGUAAGGAUAUAGGGUCGCGCCGAACGCUAGAAGGUACAUGAGGAUCACCCAUGUUGUGCGUCUUC			16.9 nM	17.7 nM	
AUGGUGGCUUCAGGAUAUCGCAAGUUAAUACGUCCCACAUGAGGAUCACCCAUGUAACGGUGGGUCGAGAAGGGAACCAUCCCG			90.8 nM	63.5 nM	
GGUGAGUCAGGAUAUUGUGCAUUUGAGACCCACACGGGACACAAGAAGGGACAUGAGGAUCACCCAUGUGCUCA			9.73 nM	12.8 nM	
AUGAUCGAACAGAAGGCACGGUGACAGUUAAAGUGAGGAUAUGUAGACAUGAGGAUCACCCAUGUUACUAUACACGGGUCUAUC			15.1 nM	45.9 nM	
UUCGACAGCGUGAGGAUAUCUACAUCGGGUAGGUGAGAGAAGGCACAUGAGGAUCACCCAUGUUCUGAAGAGCA			16 nM	19.9 nM	
CACACCGCAGUGAGGAUAUACCAACUGAACGUUGAGUAGAAGGCACAUGAGGAUCACCCAUGUCACUACUGACA			8.62 nM	35.7 nM	
UCAGGUCCGAAGAAGGCGAAGCAACAUUACUAUCGAGGAUAUUCUACAUGAGGAUCACCCAUGUCACCAUCGAUGACAGAGAAU			7.65 nM	7.93 nM	
AGCGCCUUAUCAGGAUAUAUGCGCAUGAAGUAGGUACACAUGAGGAUCACCCAUGUCCGGGGAACAUAGAAGGGAUAGAAGUAG	86.9 nM	48.7 nM			
AAGUUGAGCACAAAGGAUAUUUGUAAACAAACAUGAGGAUCACCCAUGUGAACAAUAGUACAUACAAAGAAGGUUGAGAUACAUGU	54.2 nM	25.9 nM			
UUGAUCUGACGAGGAUAUAUCAUAACACCUUUGAUAGAAGGCGUGAUCGACAUGAGGAUCACCCAUGUGCGUGACUUUGGUAGU	11.6 nM	10.8 nM			
GUACAUAUAGAGAAGGGUGAGUAUAUCAGCCUCACAGGAUAUCUGAUGAGUGACAUGAGGAUCACCCAUGUGGUUGUCGGUAGG			214 nM	102 nM	
GGUUAACAUGAGGAUCACCCAUGUAAGGAUAUCGGGCUGUCCAGGCGAUAGUACACGUCGAGAAGGUACGCGGU			10.8 nM	12.2 nM	
UCAAUCACACAUGAGGAUCACCCAUGUGAUAAUCAUGACUCAAGAAGGCAUGUGCAACUUGUUAAUGAGGAUAUUGGAGUAAUG			31.9 nM	22.3 nM	
GAGAGGGCUUGAGGAUAUCUUCACUCCGACAUGAGGAUCACCCAUGUAUUCCGUUGAUCGUUGGGAGAGAAGGCAACUUUGUAA			58 nM	54 nM	
GGUUCAUCGUCGGCCGCCACUCACAUGAGGUGGAGCUGUAAACAUGAGGAUCACCCAUGUUGUUAGAGGACCGGGACGUGACGGC					apparent Kd [7]: 33.8 nM; apparent Kd [8]: 36.7 nM
GCCGUUCGAGAGAAGGUUGUACGCGCCACGCGCACAUGAGGAUCACCCAUGUCCUCCAAACUCACAAAGGAUAUCUUAAGAACA			415 nM	508 nM	

Sequence	apparent Kd [1]	apparent Kd [2]	apparent Kd [3]	apparent Kd [4]	also measured
GGAAUCUUUCGAGGAUAUGUCCCACAAUAGUGCCUACCGGGUAACAUGAGGAUCACCCAUGUGAGACAGAAGGCGAGGUUUGGC			9.86 nM	38 nM	
AUAAACUAACAUGAGGAUCACCCAUGUAUGGAGAAAAUACCUAGAAGGAGGAUAUUUACAACAUCCAAGGAUAUAGGAGCCUCA	68.1 nM	42.4 nM			
UCUAUGCUAACAGGAUAUCGCGGCACGAUGCUUCGAGAAGGGUUAACAUGAGGAUCACCCAUGUGUGUCCUACGGAGACCGCGC			9.01 nM	11.8 nM	
CCUCGUCCGUACAUGAGGAUCACCCAUGUGAGCCCUAAACCCAGAAGGCAAUGAAUACCUAUUCUUGAGGAUAUGGAUCACCGU			279 nM	185 nM	
UCCAGACAUGAGGAUCACCCAUGUUGUGAUACCAGAACCGUGGAGUUCCCUUGGCAGCACUAAGAAGUUCCUGGAUCAGCUAGCG					apparent Kd [5]: 27.6 nM; apparent Kd [6]: 32.8 nM
CCAGUGGGUGGAGGAUAUGAUGACAAACUGUGUUCAGAAGGCCACCUCAAGACACGAACAUGAGGAUCACCCAUGUCCCAACCU	227 nM	15.8 nM			
GCUUAGAAACCUGAUACCAGUCAGCCCUAUGACAUGAGGAUCACCCAUGUGAUACUCACGGACCCUUGGCAGCAGGGUCGAUUAC					apparent Kd [5]: 695 nM; apparent Kd [6]: 429 nM
UCAGUGUCAGGAUAUUCUAACGAGGGUAGUGCGCCCUUUGUGAAGAAGGGACAUGAGGAUCACCCAUGUACUUG			51.2 nM	125 nM	
AGAAAUACAUGAGGAUCACCCAUGUGCAUCCUGACUAGUUGACAGGAUAUCAGUCUUACCUGGGCUGAGAAGGGUCCGCGUAGC			19.8 nM		
CGCCGUACGUCAGGAUAUCACAAUUGGAUCCAUCACAUGAGGAUCACCCAUGUUUACAAGUAGAAUGAGAAGGGACAAGGAUAA	49.3 nM	43.8 nM			
GAACGGAGAGAAGGAUAUGGCAUAUUGCCUCACAUGAGGAUCACCCAUGUCAAGACAAAGCGAUCCCAGAAGGUCUCACAACAU	60.1 nM	26.8 nM			
UCGGCACAUGAGGAUCACCCAUGUAAGGAUAUACGAAGCUUGCAGUCGCUGUUAUUUGGUAGAAGGUACCCUCG			14.5 nM	12.5 nM	
CAGAGCCAAAACAAGGAUAUACAUAACAUUACAUGAGGAUCACCCAUGUUAUAGCUAACCUUGUAGUAGAAGGUGUUUGGCAACAU	7.36 nM	6.39 nM			
GCCUUAGGGGCAGGAUAUUUCGAGGACCUCAACAUGAGGAUCACCCAUGUACCGCAAUCGUCUCUAAAGAAGGGCCUCUUGCUC	53.9 nM	28.5 nM			
AAAUAUAAUCAGAAGGGUUGCUAAACAUGAGGAUCACCCAUGUGAUAACGAUACGAGUAAAUCGAACAGGAUAUGAUGCAGGUU	16.5 nM	12 nM			
GCUUGACAUGAGGAUCACCCAUGUAAAUGAGAGACAGGAUAUACGAGACACGUAGGGUAGGUAGAAGGGUCGACUG	15.1 nM	9.69 nM			
CUAAAACAUGAGGAUCACCCAUGUCAUUUAACUCAAGGAUAUAGAUCUGAGAGCUCAGCGCUAGAAGGUGAUUUUG	55.1 nM	40.3 nM			
AAACAUACGUGAGGAUAUCCCGUUUGAGAGGCUAGUAUCAUCGAAACAUGAGGAUCACCCAUGUCGGAGAAGGCACUACAGGAG	6.63 nM	6.6 nM			
AAACGACAUGAGGAUCACCCAUGUACCUUUUACCUAGGAUAUCAGGUGCAUCAUACGUGCUGAGAAGGAGGCUCGC	64.1 nM	59.7 nM			
GGGUCGCGUUCGGCCGCCACUUGGAAACAUGAGGAUCACCCAUGUCAUAUGGUGGGACAUGUUGUAAGGACCGGGAACCGUCCUA					apparent Kd [7]: 64.2 nM; apparent Kd [8]: 88.1 nM
GCCUAGCUAGGAUAUACCAGAGUGUAUACUUAUGUGGAUCGACAUGAGGAUCACCCAUGUAGAAGGAGCAAGAU			30.8 nM	58 nM	
UGAACCGGAAAGAAGGCCUUGCUUUAACGUACAGGAGGAUAUUUCCUAUUUGUGAGCCUUGACAUGAGGAUCACCCAUGUAUCG			479 nM	116 nM	
GACAGAAAGUCAGGAUAUGAACGGUCAUGACAUGAGGAUCACCCAUGUUUCUUGUGCACCCUGCGUCAGAAGGGACUAGUGAGG	19.3 nM	12.8 nM			
AUUUCUUCGGUCAGGAUAUCUAGUGUAACGCGGUCAGAGAAGGGACAUGAGGAUCACCCAUGUGUGACUCUCUG			5.77 nM	5.9 nM	
AAACAAAUGCAAGGAUAUCAUAAUACAAACAGGAGAGAAGGUGCAGAGCACAUGAGGAUCACCCAUGUCCUAGGAUAUUCCUAA	121 nM	80.4 nM			
CGGGAACAUGAGGAUCACCCAUGUCAGGAUAUACGCGAUGGCAACAGUGAUUGUUUGUGUAGAAGGGACUUACG			33.3 nM	30.2 nM	
CACCUCCAAGGAUAUACAUGAGGAUCACCCAUGUGGAUAACCUGGGCGCGCCGAGCAAGUAGAAGGUGGAUUGG			10.9 nM	14.7 nM	
